Experimental data from ChEMBL document CHEMBL1156708, “Enamines as novel antibacterials and their structure-activity relationships” (2008).
Values after ≈ are worked out from the molar mass of the structure shown.

Key:
Type in all cases: functional
Bacillus subtilis = experiment: Antibacterial activity against Bacillus subtilis ATCC 6633 after 24 hrs by MTT assay; conditions: ATCC 6633, 24 h
Method in brief: (§1)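 Broth microdilution MIC in MH medium; compounds from 50 mg/mL DMSO stock serially diluted in medium in microtitration plates. Inoculum about 10⁵ cfu/mL; incubated at 37 °C for 24 h. MIC read visually, then PBS containing 2 mg MTT/mL added per well; after 12 h further incubation at room temperature, OD read at 550 nm.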

Aspergillus niger = experiment: Antifungal activity against Aspergillus niger ATCC 16404 after 48 hrs by MTT assay; conditions: ATCC 16404, 48 h
Method in brief: (§2)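 MIC determined by serial dilution in RPMI-1640 medium in microtitration plates, compounds from 50 mg/mL DMSO stock. Fungal suspension about 10⁵ cfu/mL, incubated at 37 °C for 48 h. Visual MIC reading followed by addition of PBS with 2 mg MTT/mL; OD at 550 nm measured after 12 h at room temperature.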

Staphylococcus aureus = experiment: Antibacterial activity against Staphylococcus aureus ATCC 6538 after 24 hrs by MTT assay; conditions: ATCC 6538, 24 h; method in brief: as §1
Pseudomonas fluorescens = experiment: Antibacterial activity against Pseudomonas fluorescens ATCC 13525 after 24 hrs by MTT assay; conditions: ATCC 13525, 24 h; method in brief: as §1
Candida albicans = experiment: Antifungal activity against Candida albicans ATCC 10231 after 48 hrs by MTT assay; conditions: ATCC 10231, 48 h; method in brief: as §2
Trichophyton rubrum = experiment: Antifungal activity against Trichophyton rubrum ATCC 10218 after 48 hrs by MTT assay; conditions: ATCC 10218, 48 h; method in brief: as §2
Escherichia coli = experiment: Antibacterial activity against Escherichia coli ATCC 35218 after 24 hrs by MTT assay; conditions: ATCC 35218, 24 h; method in brief: as §1

Row | Structure (SMILES) | MIC (Bacillus subtilis) [µg/mL] | MIC (Aspergillus niger) [µg/mL] | MIC (Staphylococcus aureus) [µg/mL] | MIC (Pseudomonas fluorescens) [µg/mL] | MIC (Candida albicans) [µg/mL] | MIC (Trichophyton rubrum) [µg/mL] | MIC (Escherichia coli) [µg/mL]
1 | CCOC(=O)/C(=C\Nc1ccc(O)cc1)c1ccc(Cl)cc1 | > 50 | > 50 | 44.9 (≈ 141 µM) | 13.1 (≈ 41.2 µM) | > 50 | > 50 | 38.9 (≈ 122 µM)
2 | CCOC(=O)/C(=C\Nc1cc(OC)cc(OC)c1)c1ccc(Cl)cc1 | > 50 | > 50 | > 50 | 36.3 (≈ 100 µM) | > 50 | > 50 | > 50
3 | CCOC(=O)/C(=C/Nc1ccc(Br)cc1Br)c1ccc(Cl)cc1 | > 50 | > 50 | 8.2 (≈ 17.8 µM) | 4.5 (≈ 9.79 µM) | > 50 | > 50 | > 50
4 | CCOC(=O)/C(=C/N1CCCc2ccccc21)c1ccc(OC)cc1 | > 50 | > 50 | > 50 | 41.5 (≈ 123 µM) | > 50 | > 50 | > 50
5 | CCOC(=O)/C(=C/Nc1cc(Br)c(OC)c(Br)c1)c1ccc(Cl)cc1 | > 50 | > 50 | 2.2 (≈ 4.49 µM) | 6.1 (≈ 12.5 µM) | > 50 | > 50 | > 50
6 | CCOC(=O)/C(=C\Nc1cc(F)cc(F)c1)c1ccc(Cl)cc1 | > 50 | > 50 | > 50 | > 50 | > 50 | > 50 | > 50
7 | CCOC(=O)/C(=C\Nc1ccc(F)cc1F)c1ccc(Cl)cc1 | > 50 | > 50 | > 50 | > 50 | > 50 | > 50 | 47.3 (≈ 140 µM)
8 | CCOC(=O)/C(=C\Nc1cc(Br)c(OC)c(Br)c1)c1ccc(Cl)cc1 | 43.3 (≈ 88.4 µM) | > 50 | 47.7 (≈ 97.4 µM) | 48.1 (≈ 98.2 µM) | > 50 | > 50 | 48.6 (≈ 99.3 µM)
9 | CCOC(=O)/C(=C/Nc1ccc(O)cc1)c1ccc(Cl)cc1 | > 50 | > 50 | 0.5 (≈ 1.57 µM) | 1.5 (≈ 4.72 µM) | > 50 | > 50 | > 50
10 | CC1(C)S[C@@H]2[C@H](NC(=O)Cc3ccccc3)C(=O)N2[C@H]1C(=O)O [PENICILLIN G] | 0.78 (≈ 2.33 µM) | – | 2 (≈ 5.98 µM) | – | – | – | –
11 | CC(=O)N1CCN(c2ccc(OCC3COC(Cn4ccnc4)(c4ccc(Cl)cc4Cl)O3)cc2)CC1 (stereo unspecified) [KETOCONAZOLE] | – | 7.8 (≈ 14.7 µM) | – | – | 3.9 (≈ 7.34 µM) | 3.9 (≈ 7.34 µM) | –
12 | CCOC(=O)/C(=C/Nc1cc(Br)c(OCc2ccccc2)c(Br)c1)c1ccc(Cl)cc1 | > 50 | > 50 | 3.4 (≈ 6.01 µM) | 8.5 (≈ 15 µM) | > 50 | > 50 | > 50
13 | CCOC(=O)/C(=C/Nc1ccccc1F)c1ccc(Cl)cc1 | > 50 | > 50 | 41.2 (≈ 129 µM) | > 50 | > 50 | > 50 | > 50
14 | CCOC(=O)/C(=C/Nc1cc(Br)c(O)c(Br)c1)c1ccc(Cl)cc1 | > 50 | > 50 | 1 (≈ 2.1 µM) | 3.7 (≈ 7.78 µM) | > 50 | > 50 | > 50
15 | CCOC(=O)/C(=C/Nc1ccc(F)cc1)c1ccc(Cl)cc1 | > 50 | > 50 | 35.6 (≈ 111 µM) | > 50 | > 50 | > 50 | > 50
16 | CCOC(=O)/C(=C\Nc1cc(Cl)cc(Cl)c1)c1ccc(Cl)cc1 | > 50 | > 50 | > 50 | > 50 | > 50 | > 50 | > 50
17 | CCOC(=O)/C(=C\Nc1ccc(F)cc1)c1ccc(Cl)cc1 | 49.8 (≈ 156 µM) | > 50 | > 50 | > 50 | > 50 | > 50 | 43.4 (≈ 136 µM)
18 | CCOC(=O)/C(=C\Nc1cc(Br)c(OCc2ccccc2)c(Br)c1)c1ccc(Cl)cc1 | > 50 | > 50 | > 50 | > 50 | > 50 | > 50 | > 50
19 | CCOC(=O)/C(=C\Nc1ccccc1F)c1ccc(Cl)cc1 | 46.6 (≈ 146 µM) | > 50 | > 50 | 46 (≈ 144 µM) | > 50 | > 50 | > 50
20 | CCOC(=O)/C(=C/Nc1cc(Cl)cc(Cl)c1)c1ccc(Cl)cc1 | > 50 | > 50 | 1.1 (≈ 2.97 µM) | 25.7 (≈ 69.3 µM) | > 50 | > 50 | > 50
21 | CCOC(=O)/C(=C\Nc1ccc(Br)cc1Br)c1ccc(Cl)cc1 | > 50 | > 50 | 32.1 (≈ 69.8 µM) | 23.8 (≈ 51.8 µM) | > 50 | > 50 | > 50
22 | CCOC(=O)/C(=C\Nc1cc(Br)c(O)c(Br)c1)c1ccc(Cl)cc1 | > 50 | > 50 | 33.5 (≈ 70.4 µM) | > 50 | > 50 | > 50 | > 50
23 | CCOC(=O)/C(=C/N1CCCc2ccccc21)c1ccc(Cl)cc1 | > 50 | > 50 | > 50 | 38.5 (≈ 113 µM) | > 50 | > 50 | > 50
24 | NC[C@H]1O[C@H](O[C@H]2[C@H](O)[C@@H](O[C@H]3O[C@H](CO)[C@@H](O)[C@H](N)[C@H]3O)[C@H](N)C[C@@H]2N)[C@H](O)[C@@H](O)[C@@H]1O [KANAMYCIN] | 0.39 (≈ 0.805 µM) | – | 1 (≈ 2.06 µM) | 3.9 (≈ 8.05 µM) | – | – | 3.9 (≈ 8.05 µM)
25 | CCOC(=O)/C(=C/Nc1ccc(Cl)cc1Cl)c1ccc(Cl)cc1 | > 50 | > 50 | 12.3 (≈ 33.2 µM) | 7.1 (≈ 19.2 µM) | > 50 | > 50 | > 50
26 | CCOC(=O)/C(=C\Nc1ccc(Cl)cc1Cl)c1ccc(Cl)cc1 | > 50 | > 50 | > 50 | > 50 | > 50 | > 50 | > 50
27 | CCOC(=O)/C(=C/Nc1cc(F)cc(F)c1)c1ccc(Cl)cc1 | 48.2 (≈ 143 µM) | > 50 | 1.9 (≈ 5.63 µM) | 31.5 (≈ 93.3 µM) | > 50 | > 50 | 13.5 (≈ 40 µM)
28 | CCOC(=O)/C(=C/Nc1ccc(F)cc1F)c1ccc(Cl)cc1 | > 50 | > 50 | 40.9 (≈ 121 µM) | > 50 | > 50 | > 50 | 48 (≈ 142 µM)
29 | CCOC(=O)/C(=C/Nc1cc(OC)cc(OC)c1)c1ccc(Cl)cc1 | > 50 | > 50 | 0.9 (≈ 2.49 µM) | 1.6 (≈ 4.42 µM) | > 50 | > 50 | > 50
